# Measured values published in ChEMBL document CHEMBL3272249, “Esters of N-tert-butylarterenol. Long-acting new bronchodilators with reduced cardiac effects” (J Med Chem, 1976).
# Legend:
# [1] = system: Canis familiaris; assay: Bronchodilator activity in dog assessed as time of inhibition of carbachol or histamine-induced bronchoconstriction at 400 to 800 mg/kg, it relative to control; assay type: functional, Canis lupus familiaris; conditions: dose mg/kg 400-800; route endotracheal
# In short: (§1)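 Dog airway model: anesthetized, cannulated via a nonbreathing valve, with airway pressure changes recorded after iv carbachol (2–4 μg/kg) or histamine diphosphate (20–50 μg/kg) challenge, each agonist in different animals. Compounds were given iv, intraduodenally or intratracheally from fresh aqueous stocks diluted in saline. Duration (h) of inhibition of induced bronchoconstriction was followed, and the two agonist datasets were pooled.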
# [2] = system: Canis familiaris; assay: Bronchodilator activity in dog assessed as time of inhibition of carbachol or histamine-induced bronchoconstriction at 20 to 100 mg/kg, iv relative to control; assay type: functional, Canis lupus familiaris; conditions: dose mg/kg 20-100; in short: as §1
# [3] = system: Canis familiaris; assay: Bronchodilator activity in dog assessed as degree of inhibition of carbachol or histamine-induced bronchoconstriction at 50 to 100 mg/kg, id relative to control; assay type: functional, Canis lupus familiaris; conditions: dose mg/kg 50-100; route intraduodenal
# In short: (§2)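 Anesthetized dogs, trachea cannulated with a nonbreathing valve. Bronchoconstriction induced by iv carbachol (2–4 μg/kg) or histamine diphosphate (20–50 μg/kg) in separate animals, and airway pressure recorded by transducer. Drug stocks were made fresh in distilled water, diluted in saline and kept on ice. Read-out was percent inhibition of control constriction, averaged over at least three dogs per dose at the higher dose. Carbachol and histamine data were combined.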
# [4] = system: Canis familiaris; assay: Bronchodilator activity in dog assessed as degree of inhibition of carbachol or histamine-induced bronchoconstriction at 400 to 800 mg/kg, it relative to control; assay type: functional, Canis lupus familiaris; conditions: dose mg/kg 400-800; route endotracheal; in short: as §2
# [5] = system: Canis familiaris; assay: Cardiotoxicity in spontaneously respiring dog assessed as degree of increase in heart rate at 20 to 100 mg/kg, iv relative to control; assay type: toxicity, organism-based, Canis lupus familiaris; design: dose 20-100 mg/kg, route intravenous; conditions: in vivo
# In short: (§3)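 Anesthetized, spontaneously respiring dogs. Heart rate was taken from a lead II EKG, and blood pressure from the right femoral artery by transducer. The increase in heart rate (beats/min) was scored on a graded scale with more than 4 dogs per dose, and its duration was recorded. Drugs were dissolved fresh in distilled water, diluted in physiological saline and kept on ice.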
# [6] = system: Canis familiaris; assay: Bronchodilator activity in dog assessed as time of inhibition of carbachol or histamine-induced bronchoconstriction at 50 to 100 mg/kg, id relative to control; assay type: functional, Canis lupus familiaris; conditions: dose mg/kg 50-100; route intraduodenal
# In short: (§4)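 Anesthetized dogs with an airway cannula and a nonbreathing valve. Bronchoconstriction was induced by iv carbachol (2–4 μg/kg) or histamine diphosphate (20–50 μg/kg) and read as change in airway pressure by transducer. Each compound was tested against both agonists in different dogs, and the results were combined and averaged. Effect is % inhibition of control constriction, with at least three dogs per dose. Drugs were dissolved fresh in distilled water, diluted in saline and kept on ice.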
# [7] = system: Canis familiaris; assay: Cardiotoxicity in spontaneously respiring dog assessed as time of increase in heart rate at 20 to 100 mg/kg, iv relative to control; assay type: toxicity, organism-based, Canis lupus familiaris; design: dose 20-100 mg/kg, route intravenous; conditions: in vivo; in short: as §3
# [8] = system: Canis familiaris; assay: Bronchodilator activity in dog assessed as degree of inhibition of carbachol or histamine-induced bronchoconstriction at 20 to 100 mg/kg, iv relative to control; assay type: functional, Canis lupus familiaris; conditions: dose mg/kg 20-100; in short: as §2
# [9] = system: Canis familiaris; assay: Cardiotoxicity in spontaneously respiring dog assessed as time of increase in heart rate at 540 to 1080 mg/kg, it relative to control; conditions: in vivo
# [10] = system: Canis familiaris; assay: Bronchodilator activity in dog assessed as time of inhibition of carbachol or histamine-induced bronchoconstriction at 70 to 280 mg/kg, id relative to control; assay type: functional, Canis lupus familiaris; conditions: dose mg/kg 70-280; route intraduodenal; in short: as §4
# [11] = system: Canis familiaris; assay: Bronchodilator activity in dog assessed as degree of inhibition of carbachol or histamine-induced bronchoconstriction at 35 to 140 mg/kg, iv relative to control; assay type: functional, Canis lupus familiaris; conditions: dose mg/kg 35-140; in short: as §2
# [12] = system: Canis familiaris; assay: Bronchodilator activity in dog assessed as time of inhibition of carbachol or histamine-induced bronchoconstriction at 540 to 1080 mg/kg, it relative to control; assay type: functional, Canis lupus familiaris; conditions: dose mg/kg 540-1080; route endotracheal; in short: as §4
# [13] = system: Canis familiaris; assay: Bronchodilator activity in dog assessed as time of inhibition of carbachol or histamine-induced bronchoconstriction at 35 to 140 mg/kg, iv relative to control; assay type: functional, Canis lupus familiaris; conditions: dose mg/kg 35-140; in short: as §1
# [14] = system: Canis familiaris; assay: Cardiotoxicity in spontaneously respiring dog assessed as time of increase in heart rate at 35 to 140 mg/kg, iv relative to control; assay type: toxicity, organism-based, Canis lupus familiaris; design: dose 35-140 mg/kg, route intravenous; conditions: in vivo; in short: as §3
# [15] = system: Canis familiaris; assay: Cardiotoxicity in spontaneously respiring dog assessed as time of increase in heart rate at 70 to 280 mg/kg, id relative to control; assay type: toxicity, organism-based, Canis lupus familiaris; design: dose 70-280 mg/kg, route intraduodenal; conditions: in vivo, other
# In short: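 Anesthetized, spontaneously respiring dogs. Heart rate monitored by lead II EKG, with blood pressure taken from the right femoral artery by pressure transducer and recorded on a polygraph. Drug stocks made fresh in distilled water, diluted in physiological saline and kept on ice. Dosing was iv, id or it as listed. The duration of the heart-rate increase was recorded in h, with more than 4 dogs per dose.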
# [16] = system: Canis familiaris; assay: Cardiotoxicity in spontaneously respiring dog assessed as degree of increase in heart rate at 540 to 1080 mg/kg, intratracheal relative to control; conditions: in vivo
# [17] = system: Canis familiaris; assay: Cardiotoxicity in spontaneously respiring dog assessed as degree of increase in heart rate at 35 to 140 mg/kg, iv relative to control; assay type: toxicity, organism-based, Canis lupus familiaris; design: dose 35-140 mg/kg, route intravenous; conditions: in vivo; in short: as §3
# [18] = system: Canis familiaris; assay: Cardiotoxicity in spontaneously respiring dog assessed as degree of increase in heart rate at 70 to 280 mg/kg, id relative to control; assay type: toxicity, organism-based, Canis lupus familiaris; design: dose 70-280 mg/kg, route intraduodenal; conditions: in vivo, other; in short: as §3
# [19] = system: Canis familiaris; assay: Bronchodilator activity in dog assessed as degree of inhibition of carbachol or histamine-induced bronchoconstriction at 540 to 1080 mg/kg, it relative to control; assay type: functional, Canis lupus familiaris; conditions: dose mg/kg 540-1080; route endotracheal; in short: as §2
# [20] = system: Canis familiaris; assay: Bronchodilator activity in dog assessed as degree of inhibition of carbachol or histamine-induced bronchoconstriction at 70 to 280 mg/kg, id relative to control; assay type: functional, Canis lupus familiaris; conditions: dose mg/kg 70-280; route intraduodenal; in short: as §2
# [21] = system: Canis familiaris; assay: Bronchodilator activity in dog assessed as degree of inhibition of carbachol or histamine-induced bronchoconstriction at 300 to 1200 mg/kg, it relative to control; assay type: functional, Canis lupus familiaris; conditions: dose mg/kg 300-1200; route endotracheal; in short: as §2
# [22] = system: Canis familiaris; assay: Bronchodilator activity in dog assessed as degree of inhibition of carbachol or histamine-induced bronchoconstriction at 140 to 280 mg/kg, iv relative to control; assay type: functional, Canis lupus familiaris; conditions: dose mg/kg 140-280; in short: as §2
# [23] = system: Canis familiaris; assay: Bronchodilator activity in dog assessed as time of inhibition of carbachol or histamine-induced bronchoconstriction at 140 to 280 mg/kg, iv relative to control; assay type: functional, Canis lupus familiaris; conditions: dose mg/kg 140-280; in short: as §1
# [24] = system: Canis familiaris; assay: Bronchodilator activity in dog assessed as time of inhibition of carbachol or histamine-induced bronchoconstriction at 140 mg/kg, id relative to control; assay type: functional, Canis lupus familiaris; conditions: route intraduodenal; in short: as §1
# [25] = system: Canis familiaris; assay: Bronchodilator activity in dog assessed as degree of inhibition of carbachol or histamine-induced bronchoconstriction at 140 mg/kg, id relative to control; assay type: functional; conditions: Canis lupus familiaris, route intraduodenal; in short: as §2
# [26] = system: Canis familiaris; assay: Bronchodilator activity in dog assessed as time of inhibition of carbachol or histamine-induced bronchoconstriction at 300 to 1200 mg/kg, it relative to control; assay type: functional, Canis lupus familiaris; conditions: dose mg/kg 300-1200; route endotracheal; in short: as §1
# [27] = system: Canis familiaris; assay: Bronchodilator activity in dog assessed as time of inhibition of carbachol or histamine-induced bronchoconstriction at 100 to 200 mg/kg, iv relative to control; assay type: functional, Canis lupus familiaris; conditions: dose mg/kg 100-200; in short: as §1
# [28] = system: Canis familiaris; assay: Cardiotoxicity in spontaneously respiring dog assessed as time of increase in heart rate at 100 to 200 mg/kg, iv relative to control; assay type: toxicity, organism-based, Canis lupus familiaris; design: dose 100-200 mg/kg, route intravenous; conditions: in vivo; in short: as §3
# [29] = system: Canis familiaris; assay: Bronchodilator activity in dog assessed as degree of inhibition of carbachol or histamine-induced bronchoconstriction at 100 to 200 mg/kg, iv relative to control; assay type: functional, Canis lupus familiaris; conditions: dose mg/kg 100-200; in short: as §2
# [30] = system: Canis familiaris; assay: Cardiotoxicity in spontaneously respiring dog assessed as degree of increase in heart rate at 100 to 200 mg/kg, iv relative to control; assay type: toxicity, organism-based, Canis lupus familiaris; design: dose 100-200 mg/kg, route intravenous; conditions: in vivo; in short: as §3
smiles,measurement,setting,value
CC(C)(C)NC[C@H](O)c1ccc(OC(=O)C(C)(C)C)c(OC(=O)C(C)(C)C)c1.Cl,Time,[1],<2 h
same,Time,[2],3 h
same,inhibition (INH),[3],>70%
same,inhibition (INH),[4],45%
same,Activity,[5],20 beats/min
same,Time,[6],3 h
same,Time,[7],< 2 h
same,inhibition (INH),[8],>70%
CS(=O)(=O)O.Cc1ccc(C(=O)Oc2ccc([C@@H](O)CNC(C)(C)C)cc2OC(=O)c2ccc(C)cc2)cc1,Time,[9],< 1 h
same,Time,[10],>5 h
same,inhibition (INH),[11],>70%
same,Time,[12],>5 h
same,Time,[13],>5 h
same,Time,[14],2 h
same,Time,[15],2 h
same,Activity,[16],5%
same,Activity,[17],20%
same,Activity,[18],20%
same,inhibition (INH),[19],45%
same,inhibition (INH),[20],>70%
CS(=O)(=O)O.Cc1cccc(C(=O)Oc2ccc([C@@H](O)CNC(C)(C)C)cc2OC(=O)c2cccc(C)c2)c1,inhibition (INH),[21],45%
same,inhibition (INH),[22],>70%
same,Time,[23],>3 h
same,Time,[24],2 h
same,inhibition in vivo at 140 mg/kg,[25],45%
same,Time,[26],<4 h
CC(C)(C)NC[C@H](O)c1ccc(OC(=O)C2CCCCC2)c(OC(=O)C2CCCCC2)c1.Cl,Time,[27],<5 h
same,Time,[28],< 3 h
same,inhibition (INH),[29],45%
same,Activity,[30],20%
